Experimental data taken from PubChem BioAssay AID492983 (Johns Hopkins Ion Channel Center, 2010).

Target: Short transient receptor potential channel 4 (Mus musculus) (UniProt Q9QUQ5)
Assay: inhibitors of receptor-activated mouse TRPC4 currents – cell-based, manual patch clamp, HEK TRPC4beta/mu-opioid, orthogonal assay, SAR follow-up (AID 492983)
Conditions: whole-cell patch clamp currents, at 1 µM, stronger effect = higher value
In short: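 Measured by: whole-cell voltage-clamp recording with voltage ramps. System: HEK293 cells expressing TRPC4beta and mu-opioid receptor. Times: over 2 min compound pretreatment, room temperature (22 °C). Buffer or medium: pipette solution with ~400 nM free Ca2+, external solution pH 7.4. Control set: untreated cells without compound as reference. Reagent: 10 µM carbachol with 0.1 µM DAMGO.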

Chain of Short transient receptor potential channel 4 (Mus musculus) (Q9QUQ5 whole entry, looked up): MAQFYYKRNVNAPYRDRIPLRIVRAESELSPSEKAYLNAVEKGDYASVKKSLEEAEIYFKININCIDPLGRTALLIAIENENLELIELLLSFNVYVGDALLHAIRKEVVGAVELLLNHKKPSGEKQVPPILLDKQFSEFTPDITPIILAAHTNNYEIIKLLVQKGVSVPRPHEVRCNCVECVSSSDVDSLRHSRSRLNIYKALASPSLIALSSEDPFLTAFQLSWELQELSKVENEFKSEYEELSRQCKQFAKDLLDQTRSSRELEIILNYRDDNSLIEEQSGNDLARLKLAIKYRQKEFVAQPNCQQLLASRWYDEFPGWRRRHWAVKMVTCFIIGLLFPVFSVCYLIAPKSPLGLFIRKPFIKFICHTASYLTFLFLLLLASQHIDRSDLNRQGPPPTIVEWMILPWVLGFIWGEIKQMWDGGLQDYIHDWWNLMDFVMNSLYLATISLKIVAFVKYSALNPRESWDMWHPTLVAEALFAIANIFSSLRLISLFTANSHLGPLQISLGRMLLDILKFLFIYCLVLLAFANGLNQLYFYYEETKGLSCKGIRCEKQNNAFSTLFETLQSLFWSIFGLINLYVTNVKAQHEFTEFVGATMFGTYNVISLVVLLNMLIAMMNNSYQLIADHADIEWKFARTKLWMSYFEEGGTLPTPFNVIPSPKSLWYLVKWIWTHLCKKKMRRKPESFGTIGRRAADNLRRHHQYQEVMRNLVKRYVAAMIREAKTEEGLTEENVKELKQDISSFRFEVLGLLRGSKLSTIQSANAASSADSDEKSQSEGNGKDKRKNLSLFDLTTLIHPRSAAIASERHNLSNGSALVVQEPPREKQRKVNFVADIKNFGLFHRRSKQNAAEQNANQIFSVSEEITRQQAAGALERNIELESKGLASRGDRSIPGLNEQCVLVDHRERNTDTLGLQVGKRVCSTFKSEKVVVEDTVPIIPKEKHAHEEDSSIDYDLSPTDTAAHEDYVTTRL

inhibition at -100 mV: 69.5%
inhibition at +100 mV (measured here: outward current at +100 mV): 29.2%
SMILES: Cc1cc(N2CCCCC2)nc2ccccc12
